Experimental findings from ChEMBL document CHEMBL1127409 (J Med Chem, 1994) are described below.

The term IC50 denotes the concentration needed to halve the response being measured. A high value points to lower potency. In general, Ki refers to the dissociation constant of the complex between target and ligand, obtained from inhibition or displacement. A higher Ki goes with a looser hold on the target. In general, ED50 refers to the midpoint of the dose-response relation.

Structures are written as SMILES.

The nature of assay [1]: The compound was tested for its affinity for the glutamic acid binding site of the non-NMDA receptor by using [3H]-kainic acid as radioligand. Details: species or system Rattus norvegicus. In outline:
(§1)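 Selectivity radioligand binding, run like the [3H]DCKA assay on rat brain synaptic membranes. [3H]CGP-39653 labels the NMDA glutamic acid site; [3H]AMPA and [3H]kainic acid label non-NMDA receptors.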

Assay [2] addresses Glutamate NMDA receptor. The assay can be described thus: Affinity for the glycine binding site of NMDA receptor by inhibition of [3H]5,7-dichlorokynurenic acid ([3H]DCKA) binding to rat brain synaptic membrane.
Assay [3] addresses Glutamate NMDA receptor. The assay can be described thus: The compound was tested for its functional antagonism of the NMDA receptor by using [3H]-MK-801 as radioligand.
The target of assay [4] is Glutamate NMDA receptor. Kind of assay: The compound was tested for its affinity for the glutamic acid binding site of the NMDA receptor by using [3H]CGP-39653 as radioligand. The class given is protein-complex assay. Put shortly:
as §1

Assay [5] in a line: The compound was tested for its affinity for the glutamic acid binding site of the non-NMDA receptor by using [3H]AMPA as radioligand. Details: species or system Rattus norvegicus. In outline: as §1
Assay [6] deals with Glutamate NMDA receptor (Mus musculus). The assay can be described thus: In vivo inhibition of NMDA-induced seizures.

As for `O=C(O)CC1CCc2cc(Br)cc3[nH]c(=O)c(=O)n1c23` (stereo not drawn), the IC50 in assay [1] is above 30000 nM; in assay [3] it was 4100 nM; in assay [4], above 30000 nM; in assay [5] it was 4600 nM. Moreover, the Ki in assay [2] was found to be 9.9 nM. In assay [6], this compound gave an ED50 of 64 mg/kg. `O=C(O)C1Cc2cc(Br)cc3[nH]c(=O)c(=O)n1c23` (stereo not drawn) showed an inhibition constant Ki in assay [2] of 83 nM. Same read-out and setting: under `O=C(NCC1CCc2cc(Br)cc3[nH]c(=O)c(=O)n1c23)Nc1ccccc1` (stereo not drawn) stands 480 nM; under `O=C(C[C@@H]1CCc2cc(Br)cc3[nH]c(=O)c(=O)n1c23)Nc1ccccc1`, 0.96 nM. The same measure, in the same setting: the figure for `O=C(O)CC1Cc2cc(Br)cc3[nH]c(=O)c(=O)n1c23` (stereo not drawn) is 7.3 nM.

In assay [2], `O=c1[nH]c2cc(Br)cc3c2n(c1=O)CC3` displayed an inhibition constant Ki above 3000 nM. For the compound `O=C(O)C[C@H]1CCc2cc(Br)cc3[nH]c(=O)c(=O)n1c23`, the Ki in assay [2] stood at 9.6 nM. The compound `O=C(Nc1ccccc1)C1Cc2cc(Br)cc3[nH]c(=O)c(=O)n1c23` (stereo not drawn) yielded an inhibitory constant (Ki) in assay [2] of 930 nM. On the same count and under the same terms, under `O=c1[nH]c2cc(Br)cc3c2n(c1=O)CCC3` stands 710 nM. In the case of `O=C(O)C[C@@H]1CCc2cc(Br)cc3[nH]c(=O)c(=O)n1c23`, the Ki in assay [2] came out at 2.3 nM. In assay [6], this compound yielded a 50% effective dose (ED50) of 26 mg/kg.

Consider `O=C(CC1Cc2cc(Br)cc3[nH]c(=O)c(=O)n1c23)Nc1ccccc1` (stereo not drawn), for which, in assay [2], the affinity corresponds to a Ki of 170 nM. The same measure, in the same setting: the figure for `O=C(C[C@H]1CCc2cc(Br)cc3[nH]c(=O)c(=O)n1c23)Nc1ccccc1` is 82 nM; for `O=C(O)c1cc(O)c2c(Cl)cc(Cl)cc2n1` it is 40 nM.

In turn, `O=C(O)C1CCc2cc(Br)cc3[nH]c(=O)c(=O)n1c23` (stereo not drawn) showed a Ki in assay [2] of 30 nM. The same measure, in the same setting: under `O=C(CCC1CCc2cc(Br)cc3[nH]c(=O)c(=O)n1c23)Nc1ccccc1` (stereo not drawn) stands 320 nM; under `O=C(O)CCC1CCc2cc(Br)cc3[nH]c(=O)c(=O)n1c23` (stereo not drawn), 38 nM; under `O=C(NCC1Cc2cc(Br)cc3[nH]c(=O)c(=O)n1c23)Nc1ccccc1` (stereo not drawn), 430 nM. On to `O=C(CC1CCc2cc(Br)cc3[nH]c(=O)c(=O)n1c23)Nc1ccccc1` (stereo not drawn), for which the concentration for half-maximal inhibition (IC50) is above 25000 nM in assay [1], 1700 nM in assay [3], above 25000 nM in assay [4] and 4600 nM in assay [5]. Also, in assay [2], the Ki was 2.6 nM. Turning to `Oc1nc2cc(Cl)c(Cl)cc2nc1O` [2,3-DIHYDROXY-6,7-DICHLOROQUINOXALINE], in assay [2], the Ki worked out at 160 nM.

`O=C(NCC1Cc2cc(Br)cc3[nH]c(=O)c(=O)n1c23)c1ccccc1` (stereo not drawn): in assay [2], the Ki is above 2000 nM. `O=C(Nc1ccccc1)C1CCc2cc(Br)cc3[nH]c(=O)c(=O)n1c23` (stereo not drawn) came in with a Ki in assay [2] of 2100 nM. On the same count and under the same terms, the figure for `O=C(NCC1CCc2cc(Br)cc3[nH]c(=O)c(=O)n1c23)c1ccccc1` (stereo not drawn) is 190 nM. Same read-out and setting: under `O=C(Nc1ccccc1)N[C@H]1C[C@H](C(=O)O)Nc2cc(Cl)cc(Cl)c21` stands 2 nM.
